Compound activity: PubChem BioAssay, several laboratories
This is a sample that favours compounds with a hit; in the whole collection about 3.1% have one here.
ADAM17 inh – ADAM17 inhibitors, primary screen, biochemical, QFRET | Disintegrin and metalloproteinase domain-containing protein 17 (Homo sapiens), P78536 | recombinant ADAM17, EDANS/DABCYL FRET peptide cleavage | inhibition, % at 6.95 µM | 0.83% of 370,000 active;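 active means inhibition above the mean of compounds lying between control limits plus 3 SD, set per campaign, cut at about 8.5% in these data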
Target sequence (P78536 215-824 limits assumed): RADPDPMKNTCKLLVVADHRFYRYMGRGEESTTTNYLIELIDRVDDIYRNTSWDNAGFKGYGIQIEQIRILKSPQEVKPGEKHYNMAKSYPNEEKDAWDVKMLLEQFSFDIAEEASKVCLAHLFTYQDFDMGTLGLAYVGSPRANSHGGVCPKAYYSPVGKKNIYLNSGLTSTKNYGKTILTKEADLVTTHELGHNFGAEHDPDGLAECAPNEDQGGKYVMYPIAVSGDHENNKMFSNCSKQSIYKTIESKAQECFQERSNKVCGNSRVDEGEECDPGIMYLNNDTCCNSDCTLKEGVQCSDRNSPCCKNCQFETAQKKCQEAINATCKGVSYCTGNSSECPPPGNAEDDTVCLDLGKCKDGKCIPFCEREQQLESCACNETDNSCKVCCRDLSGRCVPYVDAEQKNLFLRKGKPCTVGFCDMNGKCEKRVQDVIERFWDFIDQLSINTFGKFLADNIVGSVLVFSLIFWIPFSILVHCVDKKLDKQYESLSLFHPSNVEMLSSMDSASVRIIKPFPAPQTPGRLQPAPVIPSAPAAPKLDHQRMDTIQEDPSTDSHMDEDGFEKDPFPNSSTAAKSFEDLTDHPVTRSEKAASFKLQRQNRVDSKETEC
ADAM10 inh – human ADAM10 inhibitors, primary screen, biochemical, QFRET, HTS; Disintegrin and metalloproteinase domain-containing protein 10 (Homo sapiens), O14672; recombinant ADAM10, EDANS/DABCYL FRET peptide cleavage, 3 h; inhibition, % at 7 µM; 0.62% of 370,000 active;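 active means inhibition above a per-campaign cutoff equal to the mean of compounds falling between control-based bounds plus 3 SD, cut at about 20% in these data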
MPTP inh – mitochondrial permeability transition pore inhibitors, primary screen, biochemical, isolated mouse mitochondria, absorbance; Ca2+ swelling absorbance, 30 min; inhibition, % at 10 µM; 1.4% of 360,000 active;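 active means inhibition of 50% or more, scaled per plate between neutral and stimulator controls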
V-ATPase pH – regulators of yeast V-ATPase proton pumping, primary screen, pHLuorin cytosolic pH fluorescence | S. cerevisiae | response, % at 10 µM | 0.37% of 350,000 active; in the data active means response mostly above about 7.3%, no sharp cut-off; inactive means mostly below about 5.4%; further: actives read high
Hep lipid drop – inhibitors of hepatocyte lipid droplet formation, primary screen, imaging, high-throughput imaging, BODIPY stain; 0.4% of 240,000 active; AML12 mouse hepatocytes, oleate lipid droplets; inhibition, % at 6.5 µM;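 active means lipid droplet intensity inhibited by at least 50%, with more than 500 cells counted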
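Test system: AML12 mouse liver cells; schedule: overnight exposure; technique: high-content imaging of BODIPY-stained droplets and DAPI nuclei; read-out: % inhibition of corrected integrated BODIPY droplet signal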
aDG glyco up – activators of alpha-DG glycosylation, primary screen, uHTS, Pro5-aDG cells, AlphaScreen; alpha-DG glycosylation AlphaScreen (IIH6); 0% Pro5, 100% B10-LARGE cell signal; activation, % at 10 µM; 0.22% of 360,000 active; AID 624168, 2012;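 active means activation of at least 8% versus controls, or a plate z-score of at least 8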;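 further: Pro5 are CHO cells carrying HIG-tagged alpha-DG that lacks glycosylation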
Lipid drop inh – hepatocyte lipid droplet accumulation inhibitors, confirmation, imaging, AML12 mouse hepatocytes, single concentration, high-content | BODIPY lipid droplet imaging; droplets induced with 100 µM oleic acid | AID 463183, 2010 | inhibition, % at 5.2 µM | 65% of 870 active | shares compounds with Hep lipid drop;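 active means inhibition of lipid droplet metric at least 50%, with more than 300 cells in each of four replicates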
AML12 tox img – AML12 hepatocyte cytotoxicity, counter-screen for hepatic lipid droplet formation project, imaging, DAPI nuclear morphology imaging | z-score at 5 µM | shares compounds with Hep lipid drop | 3% of 870 active | AML12 mouse hepatocytes; active compounds read high; cells fed 100 µM oleate overnight; in the data active means z-score above about 6.3;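 further: compound exposure lasted overnight at 37 °C before fixation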
AML12 tox conf – AML12 hepatocyte cytotoxicity, confirmation, cytotoxicity control for hepatic lipid droplet formation project, cell-based, single concentration | 530 tested, under 10 active | AML12 mouse hepatocyte viability, ATP luminescence; cells loaded with 100 µM oleic acid | AID 463219, 2010 | shares compounds with Hep lipid drop | cytotoxicity, % at 50 µM;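 active means cytotoxicity above 50% in each of four replicates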;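 further: compound exposure lasted overnight at 37 °C before the ATP read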
Of the large screens only hits and unclear results are named; the others gave an inactive call (follow-up assays come after a bar, where shown).

COc1ccc(NC(=O)c2cc(S(=O)(=O)N3CCCCC3)ccc2C)cc1S(=O)(=O)N1CCOCC1	none (no result: Hep lipid drop)
Cn1c(=O)oc2cc(S(=O)(=O)N3CCN(c4cccc(C(F)(F)F)c4)CC3)ccc21	none (no result: MPTP inh, V-ATPase pH, Hep lipid drop, aDG glyco up)
Cc1cc(C)c(NC(=O)CNC(=O)c2cc(C3CC3)nn2-c2ccccc2)c(C)c1	none (no result: Hep lipid drop)
CCC1=NN=C(c2ccc(F)cc2)C(c2c[nH]c3ccccc23)N1O (stereo unspecified)	Hep lipid drop 65 | Lipid drop inh inactive | AML12 tox img inactive
CS(=O)(=O)N[C@@H]1C[C@@H]2O[C@@H](CO)CC[C@@H]2O[C@@H]1CCc1ccc(/C=C/c2ccccc2)cc1	none (no result: MPTP inh, V-ATPase pH, Hep lipid drop, aDG glyco up)
CCCCCCn1c(N2CCN(c3ccccc3)CC2)nc2c1c(=O)[nH]c(=O)n2C	Hep lipid drop 58 | Lipid drop inh 93 | AML12 tox img inactive | AML12 tox conf inactive
CCOc1ccc(CN(C)C(=O)CNC(=O)c2ccc3ccccc3c2)cc1OC	Hep lipid drop 88 | Lipid drop inh 107 | AML12 tox img inactive | AML12 tox conf inactive
CCc1ccccc1NC(=O)c1cccc(NC(=O)/C=C/c2ccco2)c1	Hep lipid drop 53 | Lipid drop inh inactive | AML12 tox img inactive
COc1ccc(C(C(=O)NC(C)(C)C)N(Cc2ccco2)C(=O)CCC(=O)Nc2cc(C)on2)cc1 (stereo unspecified)	Hep lipid drop 52 | Lipid drop inh 69 | AML12 tox img inactive | AML12 tox conf inactive
CCOC(=O)CNC(=O)CN1CCCN(S(=O)(=O)c2ccc(Br)s2)CC1	none (no result: Hep lipid drop)
O=C(Nc1ccc(Br)c(C(F)(F)F)c1)[C@@H]1CC=C[C@@H]2CCN(CC3CC3)C(=O)[C@@H]21	none (no result: MPTP inh, V-ATPase pH, Hep lipid drop, aDG glyco up)
Cc1ccc2nc(=O)c(NNc3ccccc3)cnc2c1	Hep lipid drop 52 | Lipid drop inh inactive | AML12 tox img inactive | AML12 tox conf inactive
CCOC(=O)CC[C@@]1(C(=O)OCC)C[C@@H](CC(=O)NCc2ccc(C)o2)C(=O)N2CCCC=C21	none (no result: MPTP inh, V-ATPase pH, Hep lipid drop, aDG glyco up)
O=C(NCCc1c[nH]c2ccccc12)[C@H](Cc1c[nH]c2ccccc12)NC1(C(=O)NC2CCCCC2)CCCCCCC1	none (no result: MPTP inh, V-ATPase pH, Hep lipid drop, aDG glyco up)
C=CCN(CC#Cc1ccccc1)Cc1ccc(OC)cc1OC	none (no result: MPTP inh, V-ATPase pH, Hep lipid drop, aDG glyco up)
CCOC(=O)c1sc2cc([N+](=O)[O-])cc(SCCO)c2c1N	Hep lipid drop 52 | Lipid drop inh 61 | AML12 tox img inactive
CC1=CC(C)(C)N2C(=O)C3(NCCc4c3[nH]c3ccccc43)c3cccc1c32 (stereo unspecified)	Hep lipid drop 62 | Lipid drop inh 105 | AML12 tox img inactive | AML12 tox conf inactive
COc1cc2c(cc1OC)CN(CC(=O)Nc1ccc(C)c(C)c1)CC2	Hep lipid drop 56 | Lipid drop inh inactive | AML12 tox img inactive
Cc1ccccc1N1CCN(C(=O)CCn2nnc3ccccc32)CC1	none (no result: MPTP inh, V-ATPase pH, Hep lipid drop, aDG glyco up)
COc1cccc(N=Nc2c(C)[nH]n(-c3ccccc3)c2=O)c1	Hep lipid drop 51 | Lipid drop inh 103 | AML12 tox img inactive | AML12 tox conf inactive
CN(C)CCN(C(=O)c1ccc2ccccc2c1)c1nc2cc3c(cc2s1)OCCO3	none
Cc1cccc(NC(=O)c2cccc(OC(=S)N3CCOCC3)c2)c1	Hep lipid drop 84 | Lipid drop inh 104 | AML12 tox img inactive | AML12 tox conf inactive
COc1ccccc1N1N=C(c2ccc([N+](=O)[O-])cc2)CC1c1ccccc1 (stereo unspecified)	Hep lipid drop 67 | Lipid drop inh 110 | AML12 tox img inactive | AML12 tox conf inactive
CCCCn1c(=O)[nH]c(=O)c2c1nc(-c1ccc(-c3ccccc3)cc1)n2C	Hep lipid drop 64 | Lipid drop inh 70 | AML12 tox img inactive | AML12 tox conf inactive
O=C(C1CCCC1)N1CCC(CO)(Cc2ccccc2Cl)CC1	none
O=C(NCc1ccco1)c1cc(-c2ccccc2)nn1CC1CC(c2cccnc2)=NO1 (stereo unspecified)	none (no result: Hep lipid drop)
CCOc1ccc(-c2csc(N3CCC(C(N)=O)CC3)n2)cc1	none (no result: MPTP inh, V-ATPase pH, Hep lipid drop, aDG glyco up)
Cc1nc2ccccc2nc(=O)c1NNc1ccccc1	Hep lipid drop 59 | Lipid drop inh 59 | AML12 tox img inactive
COc1ccc(NC(=O)[C@H](C)NC(=O)[C@@H]2Cc3ccccc3CN2C(=O)OC(C)(C)C)cc1	Hep lipid drop 55 | Lipid drop inh 91 | AML12 tox img inactive | AML12 tox conf inactive
Cc1c(C(C)c2ccccc2O)c2ccccc2n1C (stereo unspecified)	none (no result: MPTP inh, V-ATPase pH, Hep lipid drop, aDG glyco up)
COc1ccc(C(=O)c2c(-c3ccc(OC)cc3)oc3ccccc23)cc1	none (no result: Hep lipid drop)
CS(=O)(=O)N(CC(=O)Nc1ccc2c(c1)OCO2)Cc1ccccc1	Hep lipid drop 54 | Lipid drop inh inactive | AML12 tox img inactive | AML12 tox conf inactive
COc1ccccc1Nc1nnc(SCC(=O)Nc2nc(-c3ccc(F)cc3)cs2)s1	Hep lipid drop 68 | Lipid drop inh inactive | AML12 tox img inactive
CC(C)=CCC/C(C)=C/CNCC(=O)N1c2ccccc2[C@]2(c3ccccc3)C[C@@H]3C(=O)N(C/C=C(\C)CCC=C(C)C)CC(=O)N3[C@H]12	none (no result: MPTP inh, V-ATPase pH, Hep lipid drop, aDG glyco up)
CN(C)c1ccc(N=Nc2ccccc2Br)cc1	Hep lipid drop 67 | Lipid drop inh 113 | AML12 tox img inactive | AML12 tox conf 81
CCOC(=O)[C@]12CCCC=C1N(CCc1ccc(Cl)cc1)C(=O)[C@@H]2CC(=O)NCCC(C)C	none (no result: MPTP inh, V-ATPase pH, Hep lipid drop, aDG glyco up)
CCCN(CCC)c1ccc(CC(=O)NC(C)Cc2ccccc2)cc1 (stereo unspecified)	Hep lipid drop 101 | Lipid drop inh 109 | AML12 tox img inactive | AML12 tox conf inactive
Cc1cc(OCC(=O)NC2CC2)c2c(C)cc(=O)oc2c1	Hep lipid drop 61 (no result: ADAM17 inh, ADAM10 inh) | Lipid drop inh inactive | AML12 tox img inactive
Cc1ccc([N+](=O)[O-])cc1NC(=O)C(C)Sc1nnc(C)n1CC1CCCO1 (stereo unspecified)	Hep lipid drop 60 | Lipid drop inh inactive | AML12 tox img inactive
